# Measurements collected from several papers.
Compound,test system,setting,Papp [×10⁻⁶ cm/s]
Cc1csc2c(=O)n(O)c(=O)[nH]c12,PAMPA,"10 µM, 5 h",0.1
O=C(O)c1ccc2c(c1)nc(NCc1ccccc1)c1ncncc12,PAMPA,"5 h, pH 7.4",2.79
O=C(NCCN1CCCC1)c1cc(-c2ccc(CN3CCOCC3)cc2)nc2ccc(F)cc12,PAMPA,,7.3
Cc1cc(N)nc(C#CCCN(C)C)c1,PAMPA-BBB,"200 µM, 17 h",4.7
c1cncc(-c2cccc(Nc3nccc(NC4CCC4)n3)c2)c1,PAMPA,"50 nM, 30 min",2050
CC(C)c1noc(C2CCN(c3ncnc(Nc4ccc(S(C)(=O)=O)cc4F)c3[N+](=O)[O-])CC2)n1,PAMPA-BBB,"0.5 µM, 4 h, pH 7.4",3.02
Cc1cccc(/C=C/[C@@H]2[C@H](N3C(=O)OC[C@@H]3c3ccccc3)C(=O)N2[C@H](CC(=O)N2CCC(N3CCCCC3)CC2)C(=O)N[C@H](C)c2ccccc2)c1,PAMPA-BBB,"25 µg/mL, 18 h, pH 7.4",> 4
COCC(C)Nc1ccnc(Nc2cccc(-c3cccnc3)c2)n1 (centres unmarked),PAMPA,"50 nM, 30 min",1910
C[C@@H](NC(=O)[C@@H](CC(=O)N1CCC(N2CCCCC2)CC1)N1C(=O)[C@@H](N2C(=O)OC[C@@H]2c2ccccc2)[C@H]1/C=C/c1cccc(F)c1)c1ccccc1,PAMPA-BBB,"25 µg/mL, 18 h, pH 7.4",> 4
Cc1sc2c(=O)n(O)c(=O)[nH]c2c1C,PAMPA,"10 µM, 5 h",0.5
N#Cc1ccc(/C=C/CN(CC[C@H](N)C(=O)O)C[C@H]2O[C@@H](n3cnc4c(N)ncnc43)[C@H](O)[C@@H]2O)cc1,PAMPA,"200 µM, 5 h",0.01
NC(=O)C1CCN(c2nc(-c3ccccn3)nc3ccccc23)C1 (centres unmarked),PAMPA,"10 µM, 3 h, pH 7.4",8
O=C(CNc1cccc(OC(F)(F)F)c1)NC12CC3CC(CC(C3)C1)C2,PAMPA,16 h,3.5
CC(C)Nc1ccnc(Nc2cccc(-c3ccccn3)c2)n1,PAMPA,"50 nM, 30 min",2010
c1ccc(-c2nc(NCc3nc4ccccc4o3)c3ccccc3n2)nc1,PAMPA,"10 µM, 3 h, pH 7.4",27.8
CC(C)[C@@H]1NC(=O)[C@@H](Cc2ccccc2)OC(=O)CN(C)C(=O)[C@H](C(C)C)NC(=O)[C@@H](Cc2ccccc2)OC(=O)CN(C)C1=O,PAMPA,,56
N=c1c2c(-c3ccccc3)cn(Cc3ccccc3)c2ncn1C1CCOCC1,PAMPA,"50 µM, 30 min",1730
CCN1CCc2c(sc3[nH]c(=O)n(O)c(=O)c23)C1,PAMPA,"10 µM, 5 h",0.08
CCN1CC(=O)NC(CC(C)C)C(=O)N(C)C(C)C(=O)NC(CC(C)C)C(=O)N2CCCC2C(=O)N(CC2CCCCC2)CC(=O)NC(CC(C)C)C(=O)N(C)C(C)C(=O)NC(Cc2ccccc2)C(=O)N2CCCC2C1=O (centres unmarked),PAMPA,,18
c1ccc(-c2nc(N3CCc4nc[nH]c4C3)c3ccccc3n2)nc1,PAMPA,"10 µM, 3 h, pH 7.4",11.8
O=C(Nc1ccn(Cc2ccc(O)cc2C(F)(F)F)n1)c1c(F)cccc1F,PAMPA,,36
N#Cc1cccc(-c2nc(N3CCC(c4ccccn4)C3)c3ccccc3n2)c1 (centres unmarked),PAMPA,"10 µM, 3 h, pH 7.4",36.9
O=c1[nH]c2c(-c3ccccc3)csc2c(=O)n1O,PAMPA,"10 µM, 5 h",1.5
c1cncc(-c2cccc(Nc3nccc(NC4CCNCC4)n3)c2)c1,PAMPA,"50 nM, 30 min",8.2
Cc1cc(-c2ccc(Sc3cc(=O)n(O)c(=O)[nH]3)cc2)ccc1F,PAMPA,"10 µM, 5 h",1.1
Oc1ccc(-c2nc(N3CCC(c4ccccn4)C3)c3ccccc3n2)cc1 (centres unmarked),PAMPA,"10 µM, 3 h, pH 7.4",32.8
O=c1[nH]c2scc(-c3ccc(Cl)cc3)c2c(=O)n1O,PAMPA,"10 µM, 5 h",0.5
Cc1c(C)n(Cc2ccccc2)c2ncn(C3CCOCC3)c(=N)c12,PAMPA,"50 µM, 30 min",1680
O=c1[nH]c2sc(-c3ccc(F)cc3)cc2c(=O)n1O,PAMPA,"10 µM, 5 h",0.6
COC(=O)c1cccc(-c2cccc(Nc3nccc(NC4CCCCC4)n3)c2)c1,PAMPA,"50 nM, 30 min",76.9
O=c1[nH]c2cc(-c3ccc(Cl)cc3)ccc2c(=O)n1O,PAMPA,"10 µM, 5 h",1.7
CC(C)Nc1ccnc(Nc2cccc(-c3nccs3)c2)n1,PAMPA,"50 nM, 30 min",1960
CO[C@H]1CNC[C@@H](OCC2CCC(F)(F)CC2)[C@@H]1Nc1ncc(-c2cncc(C)c2)c2cc(C)c(=O)[nH]c12,PAMPA,pH 7.4,19
N=c1c2c(-c3ccccc3)c(-c3ccccc3)n(CCc3ccccc3)c2ncn1CC1CCOCC1,PAMPA,"50 µM, 30 min",1230
c1ccc(-c2nc(N3CCC(c4ccccn4)C3)c3ccccc3n2)nc1 (centres unmarked),PAMPA,"10 µM, 3 h, pH 7.4",22.6
CC(C)Nc1ccnc(Nc2ccccc2-c2ccccc2)n1,PAMPA,"50 nM, 30 min",2360
CC(C)NCC(O)COc1cccc2ccccc12 (centres unmarked),PAMPA-BBB,"50 µM, 16 h, pH 7.4",22.4
c1ccc(-c2nc(NCCn3ccnc3)c3ccccc3n2)nc1,PAMPA,"10 µM, 3 h, pH 7.4",8.4
N=c1c2c(-c3ccccc3)c(-c3ccccc3)n(Cc3ccc(OC(F)(F)F)cc3)c2ncn1[C@H]1CC[C@H](O)CC1,PAMPA,"50 µM, 30 min",1250
C[C@H](Nc1ccnc(Nc2cccc(-c3cccnc3)c2)n1)C(=O)O,PAMPA,"50 nM, 30 min",9.7
COc1ccc(CCn2cnc3c(c(-c4ccccc4)c(-c4ccccc4)n3Cc3ccccc3)c2=N)cc1OC,PAMPA,"50 µM, 30 min",1200
CC[C@H](C)[C@@H]1NC(=O)[C@@H](Cc2ccccc2)OC(=O)CNC(=O)[C@H]([C@@H](C)CC)NC(=O)[C@@H](Cc2ccccc2)OC(=O)CNC1=O,PAMPA,,47
Cc1cccnc1CNc1nc(-c2ccccn2)nc2ccccc12,PAMPA,"10 µM, 3 h, pH 7.4",27.1
CN(C)CCn1cnc2c(c(-c3ccccc3)c(-c3ccccc3)n2Cc2ccccc2)c1=N,PAMPA,"50 µM, 30 min",1360
